Drawing on ChEMBL document CHEMBL4364301 (Eur J Med Chem, 2019), this text covers IC50 for 36 compounds.

Holding throughout (assay type): functional
One assay deals with DU-145. The experiment in a line: Antiproliferative activity against human DU145 cells assessed as reduction in cell growth incubated for 96 hrs by propidium iodide based 2D monolayer assay. To be noted: DU-145, 96 h. The method in brief:
(§1)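 After 24 h recovery, compound in medium or medium alone (control wells) was added at 10 half-log concentrations from 0.0032 to 100 µM, in triplicate, with at most 0.3% DMSO. After 96 h, wells were PBS-washed, stained with 7 µg/ml PI and 0.1% Triton X-100, and fluorescence read at 530/620 nm. IC50 came from a 4-parameter fit, geometric mean.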

Another assay relates to CWR22R. The assay can be described thus: Antiproliferative activity against human 22Rv1 cells assessed as reduction in cell growth incubated for 96 hrs by propidium iodide based 2D monolayer assay. Conditions: 22Rv1, 96 h. The method in brief:
as §1

For another assay, the system named is LNCaP. The assay can be described thus: Antiproliferative activity against human LNCAP cells assessed as reduction in cell growth incubated for 96 hrs by propidium iodide based 2D monolayer assay. The method in brief: as §1
The subject of the next assay is VCaP. The assay can be described thus: Antiproliferative activity against human VCaP cells assessed as reduction in cell growth incubated for 96 hrs by propidium iodide based 2D monolayer assay. In a few lines: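 VCaP cells in RPMI 1640 with 10% FCS at 37 °C, 5% CO2, seeded 4,000–20,000 cells/well and left 24 h before dosing. Compounds from DMSO stocks were diluted in half-log steps in medium, 10 concentrations 0.0032–100 μM, triplicate wells, max 0.3% DMSO. After 96 h, cells were washed, stained with 7 μg/ml propidium iodide plus 0.1% Triton X-100 for 1–2 h at room temperature, and fluorescence read at ex 530/em 620 nm.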

The structures appear in SMILES notation.

A word on the IC50: it is the point on the concentration scale where inhibition reaches its midpoint.

Regarding `CC1(C)C(=O)N(c2cccc(S(F)(F)(F)(F)F)c2)C(=S)N1c1ccc(C(F)(F)F)cc1`, the IC50 in the assay on DU-145 is 39.8 µM; in the assay with CWR22R, 22.4 µM; with LNCaP it was 5.2 µM; with VCaP, 54.2 µM.
For `CC1(C)C(=O)N(c2ccc([N+](=O)[O-])c(C(F)(F)F)c2)C(=S)N1c1cccc(S(F)(F)(F)(F)F)c1`, in that order: 100 µM, 100 µM, 100 µM and 100 µM.
For `CC1(C)C(=O)N(c2ccc([N+](=O)[O-])c(C(F)(F)F)c2)C(=S)N1c1ccc(S(F)(F)(F)(F)F)cc1`, in that order: 100 µM, 100 µM, 13 µM and 100 µM.
For `CC1(C)C(=O)N(c2ccc([N+](=O)[O-])cc2C(F)(F)F)C(=S)N1c1ccc(S(F)(F)(F)(F)F)cc1`, the half-maximal inhibitory concentration (IC50) in the assay on DU-145, in the assay on CWR22R, in the assay on LNCaP and with VCaP was 100 µM in each case.
`CC1(C)C(=O)N(c2ccc(C#N)c(C(F)(F)F)c2)C(=S)N1c1cccc(S(F)(F)(F)(F)F)c1`: the IC50 in the assay on DU-145 was 100 µM; with CWR22R, 100 µM; in the assay with LNCaP it was 6.9 µM; with VCaP, 100 µM.
As for `CNC(=O)c1ccc(N2C(=S)N(c3cccc(S(F)(F)(F)(F)F)c3)C(=O)C2(C)C)cc1F`, the IC50 came out at 51.1 µM in the assay on DU-145, 37.3 µM in the assay on CWR22R, 25.1 µM in the assay on LNCaP and 55.8 µM in the assay on VCaP.
For `CC(O)(CSc1cc(C(F)(F)F)cc(C(F)(F)F)c1)C(=O)Nc1cccc(S(F)(F)(F)(F)F)c1` (centres undefined), in that order: 9.4 µM, 4.4 µM, 4.8 µM and 4 µM.
For `CC1(C)C(=O)N(c2ccc(S(F)(F)(F)(F)F)cc2)C(=S)N1c1cccc(C(F)(F)F)c1`, in that order: 100 µM, 59.6 µM, 8.8 µM and 100 µM.
For `CC1(C)C(=O)N(c2ccc(S(F)(F)(F)(F)F)cc2)C(=S)N1c1ccc(C(F)(F)F)cc1`, in that order: 100 µM, 100 µM, 47.4 µM and 100 µM.
In the case of `CNC(=O)c1ccc(N2C(=S)N(c3ccc(S(F)(F)(F)(F)F)cc3)C(=O)C2(C)C)cc1F`, the concentration for half-maximal inhibition (IC50) stood at 41.6 µM in the assay on DU-145, 32.1 µM in the assay with CWR22R, 23 µM with LNCaP and 31.6 µM with VCaP.
Regarding `CC1(C)C(=O)N(c2ccc([N+](=O)[O-])cc2C(F)(F)F)C(=S)N1c1cccc(S(F)(F)(F)(F)F)c1`, the half-maximal inhibitory concentration (IC50) in the assay on DU-145 stood at 100 µM; in the assay on CWR22R, 43.9 µM; with LNCaP, 5.3 µM; in the assay on VCaP it was 100 µM.
For `CC(O)(CSc1cccc(C(F)(F)F)c1)C(=O)Nc1cccc(S(F)(F)(F)(F)F)c1` (racemic), the 50% inhibitory concentration (IC50) in the assay on DU-145 is 19.1 µM; in the assay with CWR22R it was 12.9 µM; in the assay on LNCaP it was 12.7 µM; with VCaP, 20.2 µM.
The corresponding values for `CC(O)(CSc1ccc(S(F)(F)(F)(F)F)cc1)C(=O)Nc1cccc(S(F)(F)(F)(F)F)c1` (racemic) are 24.8 µM, 13.1 µM, 12.7 µM and 24.1 µM.
`CC(O)(CSc1ccccc1C(F)(F)F)C(=O)Nc1ccc(S(F)(F)(F)(F)F)cc1` (racemic): the half-inhibitory concentration (IC50) in the assay with DU-145 stood at 15.8 µM; in the assay on CWR22R it was 13.2 µM; in the assay with LNCaP, 12.3 µM; in the assay with VCaP, 21 µM.
`CC(O)(CSc1ccc(S(F)(F)(F)(F)F)cc1)C(=O)Nc1ccc([N+](=O)[O-])c(C(F)(F)F)c1` (racemic): the half-inhibitory concentration (IC50) with DU-145 turned out to be 13.9 µM; in the assay with CWR22R, 9.2 µM; in the assay on LNCaP it was 8.7 µM; with VCaP it was 10.1 µM.
The corresponding values for `CC(O)(CSc1cccc(S(F)(F)(F)(F)F)c1)C(=O)Nc1ccc(C#N)cc1C(F)(F)F` (racemic) are 37.4 µM, 21.6 µM, 17.6 µM and 30.8 µM.
The corresponding values for `CC(O)(CSc1ccc(C(F)(F)F)cc1)C(=O)Nc1ccc(S(F)(F)(F)(F)F)cc1` (racemic) are 28.8 µM, 14.8 µM, 17 µM and 24.8 µM.
For `CC(O)(CSc1ccccc1OC(F)(F)F)C(=O)Nc1ccc(S(F)(F)(F)(F)F)cc1` (racemic), the concentration for half-maximal inhibition (IC50) in the assay with DU-145 turned out to be 29 µM; with CWR22R, 15 µM; in the assay on LNCaP it was 10.6 µM; in the assay on VCaP, 10.1 µM.
For `CC(O)(CSc1cccc(C(F)(F)F)c1)C(=O)Nc1ccc(S(F)(F)(F)(F)F)cc1` (racemic), in that order: 26.2 µM, 23.4 µM, 18.3 µM and 18.8 µM.
For `CC(O)(CSc1cccc(S(F)(F)(F)(F)F)c1)C(=O)Nc1ccc([N+](=O)[O-])c(C(F)(F)F)c1` (racemic), in that order: 13.9 µM, 8.8 µM, 8.6 µM and 9.8 µM.
For `CC(O)(CSc1ccc(F)cc1)C(=O)Nc1ccc(S(F)(F)(F)(F)F)cc1` (racemic), in that order: 25.4 µM, 13.5 µM, 12.5 µM and 23 µM.
With `CC(O)(CSc1ccc(C(F)(F)F)cc1)C(=O)Nc1cccc(S(F)(F)(F)(F)F)c1` (racemic), the IC50 worked out at 27.2 µM in the assay with DU-145, 26.9 µM with CWR22R, 17.5 µM in the assay with LNCaP and 27.3 µM in the assay with VCaP.
Turning to `CC(O)(CSc1ccc(C(F)(F)F)cn1)C(=O)Nc1ccc(S(F)(F)(F)(F)F)cc1` (racemic), the IC50 in the assay with DU-145 came out at 30.7 µM; in the assay on CWR22R it was 20 µM; in the assay on LNCaP it was 12.3 µM; in the assay with VCaP, 19 µM.
The corresponding values for `CC(O)(CSc1ccc(S(F)(F)(F)(F)F)cc1)C(=O)Nc1ccc([N+](=O)[O-])cc1C(F)(F)F` (racemic) are 14.5 µM, 13.1 µM, 10.3 µM and 26.3 µM.
For `CC(O)(CSc1ccc(S(F)(F)(F)(F)F)cc1)C(=O)Nc1ccc(C#N)cc1C(F)(F)F` (racemic), in that order: 17.7 µM, 13.2 µM, 15.1 µM and 20.5 µM.
For `CC(O)(CSc1cccc(OC(F)(F)F)c1)C(=O)Nc1ccc(S(F)(F)(F)(F)F)cc1` (racemic), in that order: 23.8 µM, 14 µM, 12.8 µM and 13.8 µM.
For the compound `CC(O)(CSc1cccc(S(F)(F)(F)(F)F)c1)C(=O)Nc1ccc([N+](=O)[O-])cc1C(F)(F)F` (racemic), the IC50 in the assay on DU-145 amounted to 18.9 µM; in the assay with CWR22R, 17.5 µM; in the assay with LNCaP, 12.7 µM; with VCaP, 28.8 µM.
For `CC(O)(CSc1cccc(S(F)(F)(F)(F)F)c1)C(=O)Nc1ccc(C#N)c(C(F)(F)F)c1` (racemic), in that order: 32.7 µM, 20.4 µM, 14.5 µM and 31.7 µM.
In the case of `CC(O)(CSc1ccc(OC(F)(F)F)cc1)C(=O)Nc1ccc(S(F)(F)(F)(F)F)cc1` (racemic), the half-inhibitory concentration (IC50) came to 12.5 µM with DU-145, 14.9 µM in the assay with CWR22R, 16.1 µM in the assay on LNCaP and 16 µM in the assay on VCaP.
With `CC(O)(CSc1cccc(S(F)(F)(F)(F)F)c1)C(=O)Nc1ccc(S(F)(F)(F)(F)F)cc1` (racemic), the IC50 with DU-145 came out at 17.3 µM; in the assay with CWR22R, 17.7 µM; in the assay with LNCaP, 25 µM; in the assay on VCaP, 28.2 µM.
For `CC(O)(CSc1ccc(S(F)(F)(F)(F)F)cc1)C(=O)Nc1ccc(S(F)(F)(F)(F)F)cc1` (racemic), the concentration for half-maximal inhibition (IC50) in the assay with DU-145 worked out at 22.3 µM; with CWR22R, 24.4 µM; in the assay with LNCaP, 18.3 µM; with VCaP, 28 µM.
Turning to `CC(O)(CSc1cc(C(F)(F)F)cc(C(F)(F)F)c1)C(=O)Nc1ccc(S(F)(F)(F)(F)F)cc1` (racemic), the half-maximal inhibitory concentration (IC50) in the assay with DU-145 is 29.7 µM; with CWR22R it was 15.8 µM; in the assay on LNCaP, 17.6 µM; with VCaP, 19.4 µM.
In the case of `CC(O)(CSc1ccccc1C(F)(F)F)C(=O)Nc1cccc(S(F)(F)(F)(F)F)c1` (racemic), the IC50 in the assay on DU-145 stood at 15.8 µM; in the assay on CWR22R, 13.2 µM; in the assay with LNCaP it was 12.3 µM; in the assay on VCaP, 21 µM.
The corresponding values for `CC(O)(CSc1cccc(S(F)(F)(F)(F)F)c1)C(=O)Nc1cccc(S(F)(F)(F)(F)F)c1` (racemic) are 30.3 µM, 17.2 µM, 12.9 µM and 29 µM.
In the case of `CC(O)(CSc1ccc(S(F)(F)(F)(F)F)cc1)C(=O)Nc1ccc(C#N)c(C(F)(F)F)c1` (racemic), the IC50 in the assay with DU-145 was 27.9 µM; in the assay with CWR22R, 18.1 µM; in the assay on LNCaP, 16.9 µM; with VCaP it was 30.2 µM.
For `CC(O)(CSc1ccc(F)cc1)C(=O)Nc1cccc(S(F)(F)(F)(F)F)c1` (racemic), in that order: 38.5 µM, 30.2 µM, 26.9 µM and 21.9 µM.
